Data as given in article PMC9473745 (Cell chemical biology, 2021).
“Also recorded” adds a separate entry of the source. Like-named read-outs stand apart in the source and are kept apart here. Each block holds one molecule with its values, some of them ahead of it.

How the values were obtained:
USP7 catalytic domain = USP7 catalytic domain (Homo sapiens, UniProt Q93009); assay: Ubiquitin rhodamine 110 kinetic assay, USP7 catalytic domain; type: biochemical
Procedure, shortened: (§1)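 Human DUB constructs, each N-terminally 6xHis-tagged and expressed in E. coli BL21(DE3): USP7 full length (AA 1–1102), USP7 catalytic domain (AA 208–560), USP8 catalytic domain (AA 743–1110) and USP30 catalytic domain (AA 65–517). Ub-Rho110 was then added and fluorescence (ex 485/em 535 nm) read each minute over 30 min. Initial rates were normalized to no-compound wells and fitted (variable slope) for IC50; each run at least twice, SEM.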

full-length USP7 = assay: Kinetic Ub-Rho assay, full-length USP7; type: biochemical, human; conditions: dose-response
Procedure, shortened: as §1

USP7 = assay: Ub-Rho endpoint screen of spiro indolinone expansion set, USP7; type: biochemical, human; conditions: 8-point dose-response in triplicate
Procedure, shortened: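 Enzyme and acoustically dispensed test compound were incubated 1 h; DMSO-only wells served as neutral control. Ub-Rho110 was then added and the reaction run 10 min at room temperature without a quench. Fluorescence was read at ex 485/em 535 nm.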

USP8 [1] = assay: Ub-Rho endpoint screen of spiro indolinone expansion set, USP8; type: biochemical, human; conditions: 8-point dose-response in triplicate
Procedure, shortened: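 Enzyme and test compound were incubated 10 min; DMSO wells served as control. Ub-Rho110 was then added and the reaction run 30 min–3 h at room temperature depending on DUB. Stopped with assay buffer plus 0.2% TFA and read at ex 485/em 535 nm.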

USP28 catalytic domain = molecular target: T1, USP28 catalytic domain (Homo sapiens, UniProt Q96RU2); assay: Ubiquitin rhodamine 110 kinetic assay, USP28; type: biochemical; conditions: for potency relative to AZ1: USP28 IC50 compared with AZ1
T1 sequence (Q96RU2 149-703): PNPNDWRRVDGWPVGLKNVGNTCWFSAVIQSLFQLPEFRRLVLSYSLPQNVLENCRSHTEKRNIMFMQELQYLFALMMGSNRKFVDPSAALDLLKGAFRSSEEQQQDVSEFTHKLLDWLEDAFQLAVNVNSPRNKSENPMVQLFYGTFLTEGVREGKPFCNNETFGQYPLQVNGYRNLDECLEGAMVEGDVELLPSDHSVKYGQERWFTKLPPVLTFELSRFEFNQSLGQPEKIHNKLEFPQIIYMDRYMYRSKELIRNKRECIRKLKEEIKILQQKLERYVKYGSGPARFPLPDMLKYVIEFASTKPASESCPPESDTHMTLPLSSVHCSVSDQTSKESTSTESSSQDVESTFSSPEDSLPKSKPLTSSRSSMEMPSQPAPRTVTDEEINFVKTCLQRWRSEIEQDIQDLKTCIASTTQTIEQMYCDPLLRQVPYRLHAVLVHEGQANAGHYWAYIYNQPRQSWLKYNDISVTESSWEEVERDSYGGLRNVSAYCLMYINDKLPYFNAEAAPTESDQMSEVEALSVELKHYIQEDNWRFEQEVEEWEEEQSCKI

USP28 in HEK293T lysates = assay: Quantitative activity-based protein profiling; type: binding, human; conditions: HEK293T lysate, 250 μM compound, Ub-PA/Ub-VME probes
Procedure, shortened: (§2)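 HEK293T cells were lysed in NP-40/glycerol/TCEP buffer with protease and phosphatase inhibitors, and lysate was diluted to 10 mg/mL. Lysate was incubated with 250 μM test compound or DMSO for 30 min at room temperature, with a selective USP7 inhibitor as positive control. Biotin-Ub-PA and biotin-Ub-VME (1 μM each) were added for 15 min. Labelled proteins were captured on streptavidin, trypsin-digested on bead and TMT-labelled. Quantified by multidimensional LC-MS using reporter-ion protein-level values.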

[2] = tested on: USP28 in HEK293T cellular lysate; assay: Competitive ABPP with western blot readout for USP28; type: binding, human; conditions: 1 hour pre-treatment, dose-response
Procedure, shortened: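 Lysate was pre-incubated with compound or DMSO for 1 h at RT. It was then labeled with 1:1 Ub-PA/Ub-VME (2 μM final) for 30 min at RT with shaking. Samples were denatured at 95°C, run on SDS-PAGE, and immunoblotted with anti-USP28 rabbit monoclonal.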

USP30 catalytic domain = molecular target: T2, USP30 catalytic domain (Homo sapiens, UniProt Q70CQ3); assay: Ubiquitin rhodamine 110 kinetic assay, USP30; type: biochemical
T2 sequence (Q70CQ3 65-517): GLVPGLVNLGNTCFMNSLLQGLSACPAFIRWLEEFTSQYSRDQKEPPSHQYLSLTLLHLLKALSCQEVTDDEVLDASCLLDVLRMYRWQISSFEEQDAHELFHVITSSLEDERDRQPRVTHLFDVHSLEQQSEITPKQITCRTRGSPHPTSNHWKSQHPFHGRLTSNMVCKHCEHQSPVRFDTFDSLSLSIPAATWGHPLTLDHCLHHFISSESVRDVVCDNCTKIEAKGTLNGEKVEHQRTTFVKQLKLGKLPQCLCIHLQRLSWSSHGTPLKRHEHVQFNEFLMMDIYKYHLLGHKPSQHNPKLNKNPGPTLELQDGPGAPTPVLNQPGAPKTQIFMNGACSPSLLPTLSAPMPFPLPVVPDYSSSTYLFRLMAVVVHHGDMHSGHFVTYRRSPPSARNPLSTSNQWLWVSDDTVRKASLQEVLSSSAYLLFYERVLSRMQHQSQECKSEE
Procedure, shortened: as §1

[3] = tested on: native USP25 in HEK293T lysates; assay: Quantitative activity-based protein profiling; type: binding, human; conditions: HEK293T lysate, 250 μM compound, Ub-PA/Ub-VME probes
Procedure, shortened: as §2

[4] = tested on: other DUBs detected in cell lysate; assay: Quantitative activity-based protein profiling; type: binding, human; conditions: HEK293T lysate, 250 μM compound, Ub-PA/Ub-VME probes
Procedure, shortened: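 Aliquots were treated with 250 μM compound or DMSO for 30 min at RT, then processed to peptides. Peptides were TFA-acidified, C18-desalted, and TMT-labeled for 1 h at RT. Peptides were mapped to unique genes, and reporter ions were aggregated into protein-level values.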

USP8 catalytic domain = molecular target: T3, USP8 catalytic domain (Homo sapiens, UniProt P40818); assay: Ubiquitin rhodamine 110 kinetic assay, USP8; type: biochemical; conditions: kinetic Ub-Rho assay
T3 sequence (P40818 743-1110): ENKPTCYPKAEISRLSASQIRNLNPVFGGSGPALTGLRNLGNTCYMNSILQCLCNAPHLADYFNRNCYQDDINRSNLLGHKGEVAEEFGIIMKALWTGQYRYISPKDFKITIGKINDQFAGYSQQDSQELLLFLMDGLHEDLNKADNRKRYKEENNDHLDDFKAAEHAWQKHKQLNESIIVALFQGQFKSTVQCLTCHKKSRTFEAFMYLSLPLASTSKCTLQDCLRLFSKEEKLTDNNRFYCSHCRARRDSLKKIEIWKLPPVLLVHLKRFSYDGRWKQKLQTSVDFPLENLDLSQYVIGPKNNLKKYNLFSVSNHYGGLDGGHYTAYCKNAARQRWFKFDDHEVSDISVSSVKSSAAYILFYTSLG
Procedure, shortened: as §1

USP10 catalytic domain = USP10 catalytic domain (Homo sapiens, UniProt Q14694); assay: Ubiquitin rhodamine 110 kinetic assay, USP10; type: biochemical; conditions: read-out: IC50 ± SEM, kinetic Ub-Rho assay, 12-point dose-response, mean ± SEM (n)
Chain of USP10 catalytic domain (Q14694 376-798): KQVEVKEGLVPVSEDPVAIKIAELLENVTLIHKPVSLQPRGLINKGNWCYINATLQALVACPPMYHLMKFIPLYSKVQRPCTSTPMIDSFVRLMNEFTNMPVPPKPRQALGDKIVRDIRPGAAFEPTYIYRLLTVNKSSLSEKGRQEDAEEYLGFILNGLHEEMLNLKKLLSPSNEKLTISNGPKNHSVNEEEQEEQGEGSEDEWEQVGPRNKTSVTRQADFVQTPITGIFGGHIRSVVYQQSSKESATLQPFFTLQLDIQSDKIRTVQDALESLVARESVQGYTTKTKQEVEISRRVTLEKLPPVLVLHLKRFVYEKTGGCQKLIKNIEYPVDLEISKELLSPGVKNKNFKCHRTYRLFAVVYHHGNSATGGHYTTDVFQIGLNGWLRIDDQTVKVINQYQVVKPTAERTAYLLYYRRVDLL
Procedure, shortened: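 Enzyme was the human USP10 catalytic domain (aa 376–798), N-6xHis, E. coli-expressed, purified by Ni-NTA and Superdex 200. Fluorescence (ex 485/em 535 nm) was read every minute for 30 min. Initial rates were normalized to no-compound control and fitted with a variable-slope model; runs ≥2, SEM.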

USP8 [5] = assay: Ubiquitin-AMC kinetic assay, USP8; type: biochemical, human; conditions: dose-response
Procedure, shortened: (§3)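 Same kinetic protocol as the Ub-Rho110 assay, with Ub-AMC as substrate. His-tagged catalytic domains were used: USP8 (AA 743–1110) and USP10 (AA 376–798). Read at ex 345/em 445 nm each minute over 30 min. IC50 came from initial rates normalized to no-compound wells and was compared with the Ub-Rho110 value.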

USP10 = assay: Ubiquitin-AMC kinetic assay, USP10; type: biochemical, human; conditions: dose-response
Procedure, shortened: as §3

[6] = IC50 ± SEM, USP28, catalytic domain of the human protein, kinetic Ub-Rho assay, mean ± SEM (n)

Chain of USP7 catalytic domain (Q93009 208-560): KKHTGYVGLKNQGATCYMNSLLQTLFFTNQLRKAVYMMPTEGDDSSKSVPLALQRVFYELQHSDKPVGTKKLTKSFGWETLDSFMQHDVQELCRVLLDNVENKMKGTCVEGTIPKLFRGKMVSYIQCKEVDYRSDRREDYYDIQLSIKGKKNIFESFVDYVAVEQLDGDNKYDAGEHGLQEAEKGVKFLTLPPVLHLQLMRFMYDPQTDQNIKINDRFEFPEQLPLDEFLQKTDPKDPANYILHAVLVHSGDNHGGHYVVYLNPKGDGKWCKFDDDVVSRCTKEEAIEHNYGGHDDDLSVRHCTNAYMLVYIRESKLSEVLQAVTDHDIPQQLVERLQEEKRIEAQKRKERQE

- IC50 (USP7 catalytic domain; read-out: IC50 ± SEM, USP7, kinetic Ub-Rho assay, 12-point dose-response, mean ± SEM (n)): 4.68 ± 1.05 µM
SMILES: Cc1nn(-c2ccccc2)c2c1C1(C(=O)Nc3ccccc31)N1C(=N2)Sc2ccccc21 (centres unmarked) [AV-9606–27, 3-methyl-1-phenyl-1H-spiro[benzo[4,5]thiazolo[3,2-a]pyrazolo[3,4-d]pyrimidine-4,3’-indolin]-2’-one]

- IC50 (USP7 catalytic domain): 3.83 ± 1.6 µM
SMILES: CC(C)c1[nH]nc2c1C1(C(=O)Nc3ccccc31)C(C#N)=C(N)O2 (centres unmarked) [AV-9606–41, 6’-amino-3’-isopropyl-2-oxo-2’H-spiro[indoline-3,4’-pyrano[2,3-c]pyrazole]-5’-carbonitrile]
- inhibition of full-length USP7 (full-length USP7): no inhibition of full-length protein; also recorded: no activity against a full-length protein
- activity against USP7 in expansion set screen (USP7): active against USP7
- activity against USP8 in expansion set screen (USP8 [1]): inactive against USP8

- IC50 (USP28 catalytic domain; [6]): 4.33 ± 1.08 µM
SMILES: O=C1c2ccccc2NC2(C(=O)Nc3ccc(Br)cc32)N1c1ccccc1 (centres unmarked) [AV-9606–99, 5-bromo-3’-phenyl-1’H-spiro[indoline-3,2’-quinazoline]-2,4’(3’H)-dione]

- IC50 (USP28 catalytic domain; [6]): 0.402 ± 0.197 µM
SMILES: Cc1ccc(S(=O)(=O)N(C)C)cc1NC(=O)Cc1ccc(Cl)c(Cl)c1 [AV-9606–129, 2-(3,4-dichlorophenyl)-N-(5-(N,N-dimethylsulfamoyl)-2-methylphenyl)acetamide]

- IC50 (USP28 catalytic domain; IC50, USP28): ≤ 0.1 µM
- potency relative to AZ1 (USP28 catalytic domain): approximately 10 fold
SMILES: O=c1ccc(-c2noc(Cc3ccc(Cl)c(Cl)c3)n2)c[nH]1 [AV-9606–180, 5-(5-(3,4-dichlorobenzyl)-1,2,4-oxadiazol-3-yl)pyridin-2(1H)-one]
- blockage of probe labeling of USP28 (USP28 in HEK293T lysates): strong inhibition of USP28
- blockage of USP28 labeling by covalent probe (western blot) [2]: good dose-dependent inhibition and prevention of probe labeling

- IC50 (USP30 catalytic domain): 0.275 ± 0.07 µM
SMILES: CC(C)NS(=O)(=O)c1cccc2c(NC(=O)[C@H](Cc3ccccc3)NC(=O)c3ccccc3)cccc12 [AV-11324–5, (S)-N-(1-((5-(N-isopropylsulfamoyl)naphthalen-1-yl)amino)-1-oxo-3-phenylpropan-2-yl)benzamide]

- IC50 (USP28 catalytic domain; [6]): 0.176 ± 0.073 µM
SMILES: O=c1ccc(-c2noc(Cc3cccc(Cl)c3)n2)c[nH]1 [AV-11324–75, 5-(5-(3-chlorobenzyl)-1,2,4-oxadiazol-3-yl)pyridin-2(1H)-one]
- blockage of USP28 labeling by covalent probe (western blot) [2]: good dose-dependent inhibition and prevention of probe labeling

SMILES: OCCNCc1cc(Br)ccc1OCc1ccc(F)c(C(F)(F)F)c1 [AZ1]
- blockage of probe labeling of USP25 [3]: strongly blocked labeling of USP25
- blockage of probe labeling of USP28 (USP28 in HEK293T lysates): little impact on USP28
- activity toward other DUBs detected [4]: did not exhibit activity toward any other DUBs

- inhibition of off-target DUB USP8 (USP8 catalytic domain): confirmed inhibition
- IC50 (USP10 catalytic domain): 26.6 ± 4.69 µM
- increase in IC50 value with Ubiquitin-AMC versus Ub-Rho (USP8 [5]): 3–10 fold
- increase in IC50 value with Ubiquitin-AMC versus Ub-Rho (USP10): 3–10 fold
SMILES: COc1ccc(C(=O)COC(=O)c2ccccc2NS(=O)(=O)c2ccc(O)c([N+](=O)[O-])c2)cc1 [Compound Z56965384]

- IC50 (USP28 catalytic domain; IC50, USP28): ≤ 0.1 µM
- IC50 (USP28 catalytic domain; [6]): 0.046 ± 0.017 µM
- potency relative to AZ1 (USP28 catalytic domain): approximately 10 fold
SMILES: CCCc1nc2sc3c(NCCc4ccc(OC)c(OC)c4)ncnc3c2c2c1CCC2 [bin-01–07-07, N-(3,4-dimethoxyphenethyl)-4-propyl-2,3-dihydro-1H-cyclopenta[4’,5’]pyrido[3’,2’:4,5]thieno[3,2-d]pyrimidin-7-amine]
- blockage of probe labeling of USP28 (USP28 in HEK293T lysates): strong inhibition of USP28
- blockage of USP28 labeling by covalent probe (western blot) [2]: good dose-dependent inhibition and prevention of probe labeling
